The record followed here is ChEMBL document CHEMBL2434823, “Design, synthesis and biological activities of some 7-aminocephalosporanic acid derivatives” (Eur J Med Chem, 2013).

The inhibition is the relative decrease from the control value, in per cent. One may read the IC50 as the concentration that inhibits the measured activity by half.

Calls of active or inactive are those of the source. The calls are words filed in the database; no cut-off is given here.

The target in assay [1] is Urease (Canavalia ensiformis) (UniProt P07374). Description: Inhibition of jack bean urease using urea as substrate assessed as ammonia production at 250 ug/ml after 15 mins relative to control. In outline: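 Jack bean urease in pH 8.2 buffer (100 mM urea, 0.01 M K2HPO4, 1 mM EDTA, 0.01 M LiCl) was incubated with compound for 15 min at room temperature. Ammonia was measured by the indophenol method (phenol/nitroprusside, then NaOH/NaOCl) at A625 after 20 min. Inhibition % = 100 − (OD test/OD control)×100. […] Thiourea was the standard.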

The subject of assay [2] is Saccharomyces cerevisiae. Description: Antimicrobial activity against Saccharomyces cerevisiae RSKK 251. In kind it is functional.
The test system of assay [3] is Mycolicibacterium smegmatis. Description: Antimicrobial activity against Mycobacterium smegmatis ATCC 607. In kind it is functional.
The test system of assay [4] is Candida albicans. Description: Antimicrobial activity against Candida albicans ATCC 60193. The assay is classed as functional.
The subject of assay [5] is Enterococcus faecalis. Description: Antimicrobial activity against Enterococcus faecalis ATCC 29212. In kind it is functional. In outline: (§1)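 Compound stocks were 20.000 µg/mL in hexane. DMSO diluted 1:10 served as the solvent control, and ampicillin was the reference drug.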
For assay [6], the system named is Bacillus cereus. Description: Antimicrobial activity against Bacillus cereus 702 Roma. In kind it is functional. In outline:
as §1

Assay [7] has as its system Staphylococcus aureus. Description: Antimicrobial activity against Staphylococcus aureus ATCC 25923. The assay is classed as functional. In outline: as §1
The subject of assay [8] is Yersinia pseudotuberculosis. Description: Antimicrobial activity against Yersinia pseudotuberculosis ATCC 911. The assay is classed as functional. In outline:
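Compounds were dissolved in […] as 20.000 µg/mL stocks. Ampicillin (10 µg) was the reference antibacterial, and DMSO diluted 1:10 was the solvent control.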

The test system of assay [9] is Pseudomonas aeruginosa. Description: Antimicrobial activity against Pseudomonas aeruginosa ATCC 43288. The assay is classed as functional. In outline: as §1
Assay [10] in a line: Inhibition of Bacillus cereus metallo beta-lactamase assessed as nitrocefin substrate hydrolysis after 20 mins. In outline: (§2)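 Commercial B. cereus metallo-β-lactamase (1.5 µM solution) was combined with nitrocefin (150 µM solution) and compound in 25 mM PIPES pH 7.0 containing 100 µM ZnSO4. A486 was read continuously for 20 min at 37 °C. Residual activity was taken relative to the no-inhibitor control, in triplicate. Screening used 1 mM final; IC50 came from a concentration series. HgCl2 was the positive control.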

Assay [11] concerns Bacillus cereus. Description: Inhibition of Bacillus cereus metallo beta-lactamase assessed as nitrocefin substrate hydrolysis at 1 mM after 20 mins. In outline:
as §2

Chain of Urease (Canavalia ensiformis) (P07374 whole entry, looked up): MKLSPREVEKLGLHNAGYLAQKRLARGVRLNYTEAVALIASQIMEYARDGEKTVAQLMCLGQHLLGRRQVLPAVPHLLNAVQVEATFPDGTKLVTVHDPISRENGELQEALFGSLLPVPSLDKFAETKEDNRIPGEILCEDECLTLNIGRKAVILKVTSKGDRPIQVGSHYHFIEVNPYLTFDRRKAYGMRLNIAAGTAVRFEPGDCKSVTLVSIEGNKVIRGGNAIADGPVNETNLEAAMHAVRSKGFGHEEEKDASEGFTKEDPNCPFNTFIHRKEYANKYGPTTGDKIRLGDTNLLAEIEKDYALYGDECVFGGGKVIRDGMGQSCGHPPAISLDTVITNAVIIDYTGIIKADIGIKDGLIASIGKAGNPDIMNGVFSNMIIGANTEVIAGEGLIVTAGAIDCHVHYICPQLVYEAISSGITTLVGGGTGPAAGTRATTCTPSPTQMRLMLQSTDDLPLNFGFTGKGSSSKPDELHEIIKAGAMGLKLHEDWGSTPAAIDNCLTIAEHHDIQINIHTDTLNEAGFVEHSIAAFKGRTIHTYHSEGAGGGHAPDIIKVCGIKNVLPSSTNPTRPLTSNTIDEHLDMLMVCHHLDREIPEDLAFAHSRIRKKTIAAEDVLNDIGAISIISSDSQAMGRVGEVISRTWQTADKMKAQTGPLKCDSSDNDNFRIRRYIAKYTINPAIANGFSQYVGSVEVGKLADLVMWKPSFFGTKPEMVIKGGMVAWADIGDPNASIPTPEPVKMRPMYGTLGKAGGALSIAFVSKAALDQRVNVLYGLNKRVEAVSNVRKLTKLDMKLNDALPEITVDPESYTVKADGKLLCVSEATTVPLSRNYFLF

In the case of `O=S(=O)(Cl)c1ccc(NC(=S)Nc2ccccc2)cc1`, the inhibition in [1] came to 21%. The “inhibition zone (IZ)” value worked out at 15 mm in assay [2], 8 mm in [4] and 6 mm in assay [7]. Also, the “inhibition zone (IZ)” value in [3], in assay [5], in assay [6], in assay [8] and in [9] was “inactive” throughout.

As for `O=C(Cl)CN1CCN(c2ccc([N+](=O)[O-])cc2F)CC1`, the inhibition in [1] is 25%. The “inhibition zone (IZ)” value in assay [2] is reported as 30 mm; in assay [4], 15 mm; in [5], 8 mm; in assay [6], 8 mm; in assay [7], 15 mm. In addition, the “inhibition zone (IZ)” value in assay [3], in assay [8] and in assay [9] was “inactive” in each case.

With MERCURIC CHLORIDE [listing 1 of 2 here], the IC50 in assay [10] is 93 µM.

Turning to `O=S(=O)(Cl)c1ccc(/N=c2/sc(-c3ccc(Cl)cc3)cn2Cc2ccccc2)cc1`, the “inhibition zone (IZ)” value in assay [2] amounted to 20 mm; in assay [3], 10 mm; in [4] it was 10 mm; in assay [5], 18 mm; in assay [6], 6 mm; in [7], 16 mm. Also, the “inhibition zone (IZ)” value in [8] and in assay [9] was “inactive” each time.

On to `O=C1CN(Cc2ccccc2)/C(=N\c2ccc(S(=O)(=O)Cl)cc2)S1`, for which the “inhibition zone (IZ)” value was determined as 18 mm in assay [2]; 12 mm in assay [3]; 10 mm in [4]; 10 mm in assay [5]; 10 mm in assay [6]; 18 mm in [7]. Besides, the “inhibition zone (IZ)” value in [8] and in [9] was “inactive” throughout.

As for MERCURIC CHLORIDE [listing 2 of 2 here], the inhibition in assay [11] is 76%.

For `O=S(=O)(Cl)c1ccc(NC(=S)NCc2ccccc2)cc1`, the “inhibition zone (IZ)” value in [2] stood at 8 mm; in assay [3], 17 mm; in [4] it was 8 mm; in assay [5], 16 mm; in assay [6] it was 18 mm; in [7], 30 mm. Also, the “inhibition zone (IZ)” value in assay [8] came to 25 mm; in assay [9], 20 mm.

On to `CC(=O)OCC1=C(C(=O)O)N2C(=O)[C@@H](NS(=O)(=O)c3ccc(NC(=O)Nc4ccccc4)cc3)[C@H]2SC1`, for which the “inhibition zone (IZ)” value in assay [2] stood at 8 mm; in assay [3], 10 mm; in assay [4] it was 8 mm; in assay [5], 8 mm; in assay [6] it was 10 mm; in assay [7] it was 15 mm. In addition, the results for the “inhibition zone (IZ)” value in assay [8] and in assay [9] were 8 mm and 6 mm, respectively.

As to `O=S(=O)(Cl)c1ccc(/N=c2/sc(-c3ccc(Cl)cc3)cn2-c2ccccc2)cc1`, in assay [1], the inhibition amounted to 3%. Besides, the “inhibition zone (IZ)” value in assay [2] is given as 22 mm; in [3], 12 mm; in [4], 10 mm; in assay [5] it was 8 mm; in assay [6] it was 8 mm; in assay [7], 18 mm. For the same compound, the “inhibition zone (IZ)” value in assay [8] and in assay [9] was “inactive” in each case.

`CC(=O)OCC1=C(C(=O)O)N2C(=O)[C@@H](NS(=O)(=O)c3ccc(/N=C4/SC(=O)CN4Cc4ccccc4)cc3)[C@H]2SC1`: the “inhibition zone (IZ)” value in [2] is reported as 18 mm; in assay [3] it was 16 mm; in assay [4], 10 mm; in assay [5] it was 10 mm; in [6], 8 mm; in assay [7], 22 mm. Also, the “inhibition zone (IZ)” value in assay [8] and in [9] was 8 mm throughout.

With `CC(=O)OCC1=C(C(=O)O)N2C(=O)[C@@H](NS(=O)(=O)c3ccc(/N=c4/sc(-c5ccc(Cl)cc5)cn4-c4ccccc4)cc3)[C@H]2SC1`, the inhibition in assay [1] is 15%. Besides, the “inhibition zone (IZ)” value came out at 14 mm in assay [2]; 16 mm in assay [3]; 10 mm in assay [4]; 8 mm in assay [6]; 6 mm in [8]; 6 mm in [9]. Also, the “inhibition zone (IZ)” value in assay [5] and in assay [7] was “inactive” in each case.

For the compound `CN[C@@H]1[C@H](O[C@H]2[C@H](O[C@H]3[C@H](O)[C@@H](O)[C@H](N=C(N)N)[C@@H](O)[C@@H]3N=C(N)N)O[C@@H](C)[C@]2(O)C=O)O[C@@H](CO)[C@H](O)[C@H]1O` [STREPTOMYCIN], in [3], the “inhibition zone (IZ)” value is 35 mm.

Consider `Nc1ccc(S(=O)(=O)Cl)cc1`, for which the “inhibition zone (IZ)” value is 20 mm in [2]; 10 mm in assay [3]; 13 mm in assay [4]; 12 mm in assay [5]; 15 mm in [6]; 18 mm in [7]. For the same compound, the entries for the “inhibition zone (IZ)” value in assay [8] and in [9] were 12 mm and 28 mm, respectively.

As to `CC(=O)OCC1=C(C(=O)O)N2C(=O)[C@@H](NS(=O)(=O)c3ccc(NC(=S)NCc4ccccc4)cc3)[C@H]2SC1`, the “inhibition zone (IZ)” value was 10 mm in assay [2]; 16 mm in assay [3]; 8 mm in assay [4]; 10 mm in assay [5]; 8 mm in assay [6]; 15 mm in [7]. The “inhibition zone (IZ)” value in assay [8] is 8 mm; in [9], 6 mm.

As for `CC(=O)OCC1=C(C(=O)O)N2C(=O)[C@@H](NS(=O)(=O)c3ccc(NC(=S)Nc4ccccc4)cc3)[C@H]2SC1`, the “inhibition zone (IZ)” value is listed as 22 mm in [2]; 18 mm in [3]; 14 mm in assay [4]; 10 mm in assay [5]; 12 mm in [6]; 18 mm in assay [7]. In addition, the results for the “inhibition zone (IZ)” value in [8] and in [9] were 10 mm and 8 mm, respectively.

`CC(=O)OCC1=C(C(=O)O)N2C(=O)[C@@H](NS(=O)(=O)c3ccc([N+](=O)[O-])cc3)[C@H]2SC1`: the results for the inhibition in assay [11] and in assay [1] were 18% and 28%, respectively. The “inhibition zone (IZ)” value in [2], in assay [3], in assay [4] and in assay [8] was “inactive” in each case. Besides, the figures for the “inhibition zone (IZ)” value in assay [5], in [6] and in assay [7] were 6 mm, 8 mm and 23 mm, respectively.

`O=S(=O)(Cl)c1ccc(/N=c2/oc(-c3ccc(Cl)cc3)cn2Cc2ccccc2)cc1`: in assay [1], the inhibition came out at 21%. Besides, the “inhibition zone (IZ)” value is listed as 10 mm in assay [2]; 12 mm in assay [3]; 8 mm in assay [4]; 8 mm in assay [5]; 6 mm in assay [6]; 18 mm in assay [7]. The “inhibition zone (IZ)” value in assay [8] and in [9] was “inactive” throughout.

With `O=C(NCc1ccccc1)Nc1ccc(S(=O)(=O)Cl)cc1`, in assay [1], the inhibition was determined as 23%. In addition, the “inhibition zone (IZ)” value in [2] came to 20 mm; in [3], 15 mm; in assay [4], 18 mm; in assay [5] it was 16 mm; in assay [6] it was 18 mm; in assay [7] it was 30 mm. Moreover, the results for the “inhibition zone (IZ)” value in assay [8] and in assay [9] were 25 mm and 20 mm, respectively.

Take `CC(=O)OCC1=C(C(=O)O)N2C(=O)[C@@H](NS(=O)(=O)c3ccc(NC(=O)NCc4ccccc4)cc3)[C@H]2SC1`: the “inhibition zone (IZ)” value in assay [2] came to 10 mm; in assay [3] it was 14 mm; in [4], 10 mm; in assay [5], 10 mm; in [6], 10 mm; in [7] it was 18 mm. For the same compound, the figures for the “inhibition zone (IZ)” value in [8] and in [9] were 10 mm and 8 mm, respectively.

`CC(=O)OCC1=C(C(=O)O)N2C(=O)[C@@H](NS(=O)(=O)c3ccc(N)cc3)[C@H]2SC1`: in assay [1], the inhibition is 1%. Besides, the “inhibition zone (IZ)” value in [2] was determined as 20 mm; in assay [3], 12 mm; in [4], 14 mm; in assay [5] it was 16 mm; in assay [6] it was 18 mm; in [7], 20 mm. Also, the “inhibition zone (IZ)” value is given as 12 mm in [8] and 30 mm in [9].
